According to the RNAGym collection of RNA variant scans (doi:10.1126/science.aae0568):
Fewer inactive variants are shown than the library holds.

B1: tRNA (parent)
chain: GUUCCGUUGGCGUAAUGGUAACGCGUCUCCCUCCUAAGGAGAAGACUGCGGGUUCGAGUCCCGUACGGAACG

Variants of: B1
Assay: yeast fitness relative to wild type (ratio to wild type); higher = fitter; tRNA-Arg(CCU), competitive growth, 37 C, YPD
Summary of the method: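 Changes in genotype frequencies gave Darwinian fitness relative to wild type. Frequencies were read by 100-nucleotide paired-end sequencing of gene amplicons before and after pooled Saccharomyces cerevisiae strains, carrying tRNA-Arg(CCU) gene variants at the native locus, were competed in YPD at 37°C for 24 hours in six replicates. A genotype was kept only with ≥ 100 starting reads, and estimates < 0.5 were set to 0.5.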

Variant	yeast fitness
C5U U64C	0.932
C5U U64A	0.933
C5U U64G	0.853
C5U U28A G41A U54C	≤ 0.5
C5U U8C A36G C60A	≤ 0.5
C5U U16C A36G	0.73
G6A A14U A21U G25C C60U C61A C62G	≤ 0.5
G6A A20C C55A G68A	≤ 0.5
C5U U28A G41A A70U	≤ 0.5
C5U U32A G50A	0.581
C5U U8A A70C	0.583
C5U U59C	0.946
C5U U59A	0.886
G6A A15G C22A G25A C33U G52C G56C	≤ 0.5
G6A A14G C46G C62G	≤ 0.5
C5U G56C A65U A70G	≤ 0.5
G6A A14G G48C	≤ 0.5
C5U U28A U35C U59A	≤ 0.5
G6A A20C C55A	0.583
G6A A20C C55U	0.568
C5U G44C C49U U64G G67A	0.51
C5U U13A C22U C30A A37G G41C C46G	≤ 0.5
C5U U19C A69G	0.706
C5U G48U A70C	0.707

Variant	yeast fitness
C5U U47C A57C	≤ 0.5
G6A A20U C27U A57U	≤ 0.5
G6A A15U A20G	≤ 0.5
G6A A21C A43U	0.528
C5U U16G G58C	0.576
G6A A15C A20U C29U	≤ 0.5
C5U U8G	0.64
C5U U8C	1.07
C5U U26A U59C	0.722
C5U U16A C46A G68A	0.625
C5U U8C C31G C33G C34U G68A	≤ 0.5
G6A A15G C46A	0.557
G6A A20U C61U G67A G68U	≤ 0.5
C5U U7C A40U G63C	≤ 0.5
G6A A14U G48A	0.547
C5U U28A G67A	0.545
C5U G50C G51C G56C A69U	≤ 0.5
C5U U7G C62A	≤ 0.5
C5U U13C C24G U26C A37G U54G	≤ 0.5
G6A A15C G51A A57U G68A	≤ 0.5
C5U U16A G38A A42G	≤ 0.5
C5U G56A	0.937
C5U G56C	0.651
G6A A15G U19C C22A	≤ 0.5

Variant	yeast fitness
G6A A15C A36C A42U C55G C61U	≤ 0.5
G6A A14C C24U G50A A57U A70U	0.745
G6A A15G C30A A57G	≤ 0.5
C5U U13A G58C	0.63
C5U G51A	0.798
G6A A14U G23U	≤ 0.5
G6A A20C A65U	0.699
G6A A20C A65G	0.672
C5U G56A A65G C66U	0.671
C5U U7C C30A A42C A65U A69U	≤ 0.5
C5U U8A G18C A20G	0.537
C5U U47C U54C C55G	≤ 0.5
C5U G48A G50A C55U A65C	≤ 0.5
C5U G58C G68A	0.513
C5U U13G C55U G67C	≤ 0.5
G6A A20U C49U	0.542
C5U U19A A20U G48A C60A	≤ 0.5
C5U G44C	1.01
C5U U26G A43C C62G G63A C66G A69G	0.549
C5U U13C A20U A37C G44C	≤ 0.5
C5U U32G C33G C55U	0.621
C5U U19C C22U	0.721
C5U U16C A20G A40G A43G G67C	≤ 0.5
G6A A15C C27A A37G A43G	≤ 0.5

Variant	yeast fitness
C5U U19A G25C C29A A43U	≤ 0.5
C5U U16C C29A	0.522
C5U U13G C33A A37C C61U	≤ 0.5
C5U U13G A57C	0.755
C5U U19C C34U A70C	≤ 0.5
C5U U32A	0.789
C5U U32G	0.669
C5U U13G A15C	0.509
C5U U13G A15U	≤ 0.5
C5U U7C G38A A45G G48A G67A	≤ 0.5
C5U U26A C55G	≤ 0.5
C5U U16C A20G C29A	≤ 0.5
G6A A15G U26A C30G C46U	0.661
C5U U32C G39A	0.584
G6A A20G C24U A40G A43G	≤ 0.5
C5U U7A U26A G39C	≤ 0.5
C5U U26C G50C G51C G56C G67A	≤ 0.5
C5U U7A A20C G68C	≤ 0.5
C5U U19G C46A C55G	≤ 0.5
C5U U7G A14C C29G	≤ 0.5
C5U U32C C55U	0.564
C5U U7C	0.92
C5U U7G	0.894
C5U U7A	0.772

Variant	yeast fitness
G6A A15U A20U G38C	≤ 0.5
C5U G48C	0.853
C5U U26A G68C	0.663
C5U U13A C62A	0.546
C5U U35C A36U G38A C46A U54C G68C	≤ 0.5
G6A A14U C29A C49A	≤ 0.5
C5U U13C A15C	≤ 0.5
C5U U26A A43U	0.715
C5U U19G G67A	0.649
G6A A14G C33A	≤ 0.5
G6A A15C C29A C66U	≤ 0.5
C5U G58C C66G	≤ 0.5
G6A A14U C55U C61A	≤ 0.5
G6A A20G A36G C49G C62A C66U	≤ 0.5
G6A A14C A20G A42U G56A G63C	≤ 0.5
C5U U19G C66A	0.531
G6A A20U A42G	≤ 0.5
C5U U59G C61G	0.606
G6A A21C C33G A45C G50C	0.515
C5U U54A A69U	≤ 0.5
C5U U26A C66U	0.792
C5U G51C G56C A69U	≤ 0.5
G6A A14U C61A	≤ 0.5
C5U U19C A21U C31U A42G A43U A65C	≤ 0.5

Variant	yeast fitness
C5U G58C U59C	0.675
C5U U16G U64C	0.932
C5U U8C C11G A15U C49U G51A G63A	≤ 0.5
C5U G50A	0.888
C5U U16A	0.882
C5U G51C G56C	≤ 0.5
C5U U54A	0.699
C5U U54G	0.647
C5U U54C	0.805
C5U U7A C33U A42C U64C A70G	≤ 0.5
C5U G41A C49U A65G C66U	≤ 0.5
C5U U16G G51C A57C	≤ 0.5
C5U U7A C33A A45C	0.573
G6A A15C C33U G39C C62G G68C	≤ 0.5
G6A A15C C27G G44C C49A U64A	0.538
C5U G44A G68A	0.522
C5U U47A C49U A69U	≤ 0.5
C5U U16A C34A G63A	≤ 0.5
G6A A20G A37G G50A	≤ 0.5
C5U U13A G18C C30G A37U C46U	≤ 0.5
C5U U19G G23A C46A	≤ 0.5
C5U U16C C30A C31U	≤ 0.5
C5U U13A A15G G50C A57G	0.536
C5U U16C C22G C29G	≤ 0.5

Variant	yeast fitness
C5U U16G A57G C62G C66U	≤ 0.5
G6A A15G U54C	≤ 0.5
C5U U7A G18U U28A	≤ 0.5
G6A A21C C62U	≤ 0.5
C5U U13A A70U	0.737
C5U U28A C62G	≤ 0.5
C5U U19G C46U A69C	≤ 0.5
C5U U8C A36G A40G C60A	≤ 0.5
C5U U32C A45G C46A	0.602
C5U U7A U28A C49U	≤ 0.5
C5U G58C	1
C5U G58A	0.88
C5U U16A C34A	≤ 0.5
C5U U8A C11U U35G A43U C46G U53C A69C	≤ 0.5
C5U U28C C33G G38A U64G	≤ 0.5
G6A A20G C30U C55U	≤ 0.5
C5U U7C G52C A57U C62U C66G	≤ 0.5
G6A A14C A37U U54A	≤ 0.5
C5U U13A C29G C31A	0.593
C5U U13A C29G C31G	≤ 0.5
G6A A15U C27A A65C A69C	≤ 0.5
C5U U16C A69C	0.671
C5U U35C U54C C55A	≤ 0.5
